From PMC4633020 (Journal of medicinal chemistry, 2015)
≈ marks a conversion by molar mass, not a printed value. Entries after “also recorded” stand apart in the source; their conditions may differ.

How the values were obtained:
Hemolysis assay = details: red blood cells
[1] = system: PBPs in the E. faecium membrane fractions; experiment: PBP inhibition in E. faecium membrane fractions; assay type: binding; details: data less clear due to low PBP copy numbers
E. faecium NCTC 7171 = experiment: MIC, broth microdilution; assay type: cell-based, Enterococcus faecium; details: for MIC: Enterococcus faecium, NCTC7171, E. faecium NCTC 7171
[2] = In vitro metabolic stability in human liver S9; assay type: in vitro ADME; details: calculated from in vitro half-life in human liver S9
PBP2a of S. aureus = PBP2a of S. aureus (Staphylococcus aureus, UniProt P07944); experiment: BOCILLIN FL binding assay for PBP2a; details: at concentrations of up to 100 μg/mL
Chain of PBP2a of S. aureus (P07944 whole entry): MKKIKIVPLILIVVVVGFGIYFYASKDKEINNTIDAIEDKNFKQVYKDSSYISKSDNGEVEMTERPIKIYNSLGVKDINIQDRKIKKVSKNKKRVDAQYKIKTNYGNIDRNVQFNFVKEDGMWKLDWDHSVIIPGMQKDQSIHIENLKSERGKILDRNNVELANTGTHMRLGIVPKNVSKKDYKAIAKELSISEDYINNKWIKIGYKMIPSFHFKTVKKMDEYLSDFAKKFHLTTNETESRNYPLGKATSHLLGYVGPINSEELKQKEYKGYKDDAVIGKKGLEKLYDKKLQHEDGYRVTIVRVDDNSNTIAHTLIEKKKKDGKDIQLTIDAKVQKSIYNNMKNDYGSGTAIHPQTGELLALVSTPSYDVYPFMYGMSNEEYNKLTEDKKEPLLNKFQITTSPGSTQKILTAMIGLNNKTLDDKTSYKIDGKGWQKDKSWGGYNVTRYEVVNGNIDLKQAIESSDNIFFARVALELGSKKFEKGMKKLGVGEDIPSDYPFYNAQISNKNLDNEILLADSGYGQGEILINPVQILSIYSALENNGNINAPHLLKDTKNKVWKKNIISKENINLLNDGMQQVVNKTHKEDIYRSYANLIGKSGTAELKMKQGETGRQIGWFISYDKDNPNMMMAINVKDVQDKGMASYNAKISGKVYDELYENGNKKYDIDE

PBP5fm of E. faecium = experiment: BOCILLIN FL binding assay for PBP5fm; details: at up to 100 μg/mL
Method in brief: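 Recombinant PBP5 (aa 34-678, E. faecium D63r) carried an N-terminal His-tag, was expressed in E. coli BL21(DE3), and was purified by anion exchange then metal chelate column. Enzyme (40 μM final) was preincubated with test compound in 25 mM Hepes, 1 M NaCl, pH 7.0 at 37 °C. BOCILLIN FL (30 μM final) was then added, with incubations of 20 min. Labelling was read by 12% SDS-PAGE fluorescence scan and band quantitation against a no-inhibitor control.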

[3] = system: E. faecium 119-39A (Van S); experiment: MIC, additional E. faecium strains; assay type: cell-based; details: Enterococcus faecium
E. faecium ATCC BAA 2127 = experiment: MIC, additional E. faecium strains; assay type: cell-based; details: Enterococcus faecium, BAA2127
E. faecium C9 = experiment: MIC, additional E. faecium strains; assay type: cell-based; details: Enterococcus faecium
[4] = system: transcription and translation (β-galactosidase expression); experiment: Tandem in vitro transcription and translation assay; assay type: biochemical, Escherichia coli; details: E. coli S30 extract
E. faecium NCTC7171 = experiment: Macromolecular synthesis assays; assay type: cell-based, Enterococcus faecium; details: 2 × MIC (8 μg/mL), 120 min
transcription = experiment: In vitro transcription assay; assay type: biochemical; details: T7 transcription kit
[5] = system: other bacteria in the ESKAPE panel; experiment: Antibacterial screening against the ESKAPE panel; assay type: cell-based; details: result in words

Q: Which results are given for `CC1=C(C(N)=O)C(c2ccc(N(C)C)cc2)n2nc(SCc3ccc(C#N)cc3)nc2N1` (stereo not drawn) [Compound 84, 2-(4-Cyanobenzylthio)-7-(4-dimethylaminophenyl)-5-methyl-4,7-dihydro-[1,2,4]triazolo[1,5-a]pyrimidine-6-carboxamide]?
A: hemolysis at 64 μg/mL (Hemolysis assay): 1 to 2%; inhibition of PBPs in E. faecium membranes [1]: did not inhibit; antibacterial activity against E. faecium (in words) (E. faecium NCTC 7171; SAR discussion, E. faecium NCTC 7171): as active as compound 1; Apparent intrinsic clearance [2]: <10.4 mLmin^−1kg^−1; inhibition of recombinant PBP2a (PBP2a of S. aureus): lacked the ability to inhibit; also recorded: did not inhibit; inhibition of PBP5fm (PBP5fm of E. faecium): lacked the ability to inhibit; also recorded: did not inhibit

Q: What does the source list for `CN[C@H](CC(C)C)C(=O)N[C@H]1C(=O)N[C@@H](CC(N)=O)C(=O)N[C@H]2C(=O)N[C@H]3C(=O)N[C@H](C(=O)N[C@H](C(=O)O)c4cc(O)cc(O)c4-c4cc3ccc4O)[C@H](O)c3ccc(c(Cl)c3)Oc3cc2cc(c3O[C@@H]2O[C@H](CO)[C@@H](O)[C@H](O)[C@H]2O[C@H]2C[C@](C)(N)[C@H](O)[C@H](C)O2)Oc2ccc(cc2Cl)[C@H]1O` [vancomycin]?
A: MIC [3]: 0.5 µg/mL (≈ 0.345 µM); MIC (E. faecium ATCC BAA 2127): 1 µg/mL (≈ 0.69 µM); MIC (E. faecium C9): 2 µg/mL (≈ 1.38 µM)

Q: What does the source list for `CC1=C(C(N)=O)C(c2ccc(N(C)C)cc2)n2nc(SCc3ccccc3)nc2N1` (stereo not drawn) [Compound 16, 2-(Benzylthio)-7-(4-dimethylaminophenyl)-5-methyl-4,7-dihydro[1,2,4]triazolo[1,5-a]pyrimidine-6-carboxamide]?
A: hemolysis at 64 μg/mL (Hemolysis assay): 1 to 2%; effect on in vitro transcription and translation [4]: did not show any effect; MIC (E. faecium NCTC 7171): ≤ 8 µg/mL; Apparent intrinsic clearance [2]: <10.4 mLmin^−1kg^−1; inhibition of peptidoglycan biosynthesis (E. faecium NCTC7171; D-[2,3-3H]-alanine incorporation): notable inhibition; inhibition of translation (protein synthesis) (E. faecium NCTC7171; L-[4,5-3H]-leucine incorporation): did not inhibit; inhibition of transcription (RNA synthesis) (E. faecium NCTC7171; [5,6-3H]-uridine incorporation): did not inhibit; inhibition of replication (DNA synthesis) (E. faecium NCTC7171; [methyl-3H]-thymidine incorporation): did not inhibit; effect on in vitro transcription (transcription): did not show any effect

Q: Which “antibacterial activity against the other bacteria in the ESKAPE panel” value [5] does the source give for `CC1=C(C(N)=O)C(c2ccc(C(C)C)cc2)n2nc(SCc3ccccc3)nc2N1` (stereo not drawn) [Compound 1, 2-(Benzylthio)-7-(4-isopropylphenyl)-5-methyl-4,7-dihydro-[1,2,4]triazolo[1,5-a]pyrimidine-6-carboxamide] here?
A: Its value is “No antibacterial activity”.

Q: What about the “inhibition of PBPs in E. faecium membranes” value [1] of the same compound?
A: Its value is “did not inhibit”.

Q: And the MIC (E. faecium NCTC 7171)?
A: The MIC was no more than 8 µg/mL.

Q: What about the Apparent intrinsic clearance [2] of the same compound?
A: The Apparent intrinsic clearance was 11.1 mLmin^−1kg^−1.

Q: What about the “inhibition of recombinant PBP2a” value (PBP2a of S. aureus) of the same compound?
A: The value was “no inhibition; also recorded: did not inhibit”.

Q: What about the “inhibition of PBP5fm” value (PBP5fm of E. faecium) of the same compound?
A: The value was “no inhibition; also recorded: did not inhibit”.
